Values belong to the compound of their own block, whether it stands above or below them.
Legend:
HUVEC [1] = assay: cells; type: cell-based; settings: Homo sapiens, 72 h, read-out: IC50 VEGF‐stimulated HUVEC proliferation
EGFR = EGFR (Homo sapiens, UniProt P00533); assay: biochemical; type: biochemical
rat aortic rings = assay: Rat aortic ring assay; type: cell-based; settings: 100 nmol/L, VEGF 50 ng/mL, 7 days
In short: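 Thoracic aortas from 6-week-old male Sprague-Dawley rats were cut into 1-mm rings, embedded in Matrigel and held 1 h at 37°C. M199 containing VEGF-A (50 ng/mL) plus drug was added. After 7 days, sprouting microvessels were counted in 5 random fields.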

c‐Met = c‐Met (Homo sapiens, UniProt P08581); assay: Tyrosine kinase ELISA, c‐Met; type: biochemical
panel of tumor cells = assay: FBS‐stimulated tumor cell proliferation; type: cell-based, human
In short: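 Tumor lines were grown in 10% FBS and treated with serial drug dilutions for 72 h, with sulforhodamine B readout. IC50 was obtained by curve fitting (mean ± SD, 3 independent experiments).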

HER2 [2] = target: T1, HER2 (Homo sapiens, UniProt P04626); assay: Constitutive HER2 signaling in BT‐474 cells; type: cell-based; settings: even at 1000 nmol/L
[3] = once‐daily dose of 12 mg; cited from earlier work
VEGFR1 = VEGFR1 (Homo sapiens, UniProt P17948); assay: Tyrosine kinase ELISA, VEGFR1; type: biochemical
c‐Src = c‐Src (Homo sapiens, UniProt P12931); assay: biochemical; type: biochemical
SW620 tumor xenografts = assay: SW620 tumor xenograft in nude mice; type: in vivo
In short: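 Female Balb/cA-nude mice, 5–6 weeks old, received cells subcutaneously in the left axilla and were randomized at 100–200 mm3 tumor volume. Dosing was oral, daily for 18 d (vehicle n = 12, treated n = 6). Tumor volume, calculated as (length × width²)/2, and bodyweight were measured twice weekly. TGI was calculated from treatment start against vehicle. Data are mean ± SEM; Student's t test.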

HER2 [4] = target: T1, HER2; assay: Tyrosine kinase ELISA, HER2; type: biochemical
HUVEC [5] = assay: cells; type: cell-based; settings: Homo sapiens, 8 h, read-out: IC50 HUVEC migration in response to VEGF
HUVEC [6] = assay: FBS‐stimulated HUVEC proliferation; type: cell-based; settings: Homo sapiens, 72 h, read-out: IC50 FBS‐stimulated HUVEC proliferation
In short: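 HUVEC were isolated from umbilical cord veins and maintained in M199 with 20% FBS plus endothelial cell growth supplement. Cells were exposed to serial drug dilutions with 20% FBS for 72 h. Viability was measured by sulforhodamine B, and IC50 was obtained by curve fitting. Values are mean ± SD of 3 independent experiments.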

HUVEC [7] = assay: HUVEC tube‐formation assay on Matrigel; type: cell-based, human; settings: 100 nmol/L, 20% FBS, 6 h
In short: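 Matrigel was set at 37°C for 30 min. HUVEC (1 × 10^5/mL) in M199 with 20% FBS and drug were then plated onto it. After 6 h, capillary tube formation was imaged at high magnification.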

VEGFR2 [8] = target: T2, VEGFR2 (Homo sapiens, UniProt P35968); assay: Tyrosine kinase ELISA, VEGFR2; type: biochemical
[9] = test system: CD31‐positive microvessels in SW620 tumor xenografts; assay: CD31 immunohistochemistry, microvessel density in SW620 xenograft tumors; type: in vivo, nude mice
In short: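 Nude mice (female Balb/cA-nude) bearing subcutaneous SW620 xenografts were dosed orally once daily for 14 days. Tumors were formalin-fixed and paraffin-embedded, and sections were stained for the endothelial marker CD31 with a rabbit anti-mouse antibody and an S-P immunodetection kit. Vessel density was derived from CD31 staining.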

VEGFR2 [10] = target: T2, VEGFR2; assay: VEGF‐stimulated VEGFR2 phosphorylation in HUVEC; type: cell-based
c‐Kit [11] = target: T3, c‐Kit (Homo sapiens, UniProt P10721); assay: Tyrosine kinase ELISA, c‐Kit; type: biochemical
PDGFRβ = PDGFRβ (Homo sapiens, UniProt P09619); assay: PDGF‐BB‐stimulated PDGFRβ phosphorylation in U‐87MG cells; type: cell-based; settings: PDGF‐BB 10 ng/mL
c‐Kit [12] = target: T3, c‐Kit; assay: SCF‐1‐stimulated c‐Kit phosphorylation in Mo7e cells; type: cell-based; settings: SCF‐1 2.5 ng/mL
VEGFR3 = VEGFR3 (Homo sapiens, UniProt P35916); assay: Tyrosine kinase ELISA, VEGFR3; type: biochemical

T1 sequence (P04626 23-1255): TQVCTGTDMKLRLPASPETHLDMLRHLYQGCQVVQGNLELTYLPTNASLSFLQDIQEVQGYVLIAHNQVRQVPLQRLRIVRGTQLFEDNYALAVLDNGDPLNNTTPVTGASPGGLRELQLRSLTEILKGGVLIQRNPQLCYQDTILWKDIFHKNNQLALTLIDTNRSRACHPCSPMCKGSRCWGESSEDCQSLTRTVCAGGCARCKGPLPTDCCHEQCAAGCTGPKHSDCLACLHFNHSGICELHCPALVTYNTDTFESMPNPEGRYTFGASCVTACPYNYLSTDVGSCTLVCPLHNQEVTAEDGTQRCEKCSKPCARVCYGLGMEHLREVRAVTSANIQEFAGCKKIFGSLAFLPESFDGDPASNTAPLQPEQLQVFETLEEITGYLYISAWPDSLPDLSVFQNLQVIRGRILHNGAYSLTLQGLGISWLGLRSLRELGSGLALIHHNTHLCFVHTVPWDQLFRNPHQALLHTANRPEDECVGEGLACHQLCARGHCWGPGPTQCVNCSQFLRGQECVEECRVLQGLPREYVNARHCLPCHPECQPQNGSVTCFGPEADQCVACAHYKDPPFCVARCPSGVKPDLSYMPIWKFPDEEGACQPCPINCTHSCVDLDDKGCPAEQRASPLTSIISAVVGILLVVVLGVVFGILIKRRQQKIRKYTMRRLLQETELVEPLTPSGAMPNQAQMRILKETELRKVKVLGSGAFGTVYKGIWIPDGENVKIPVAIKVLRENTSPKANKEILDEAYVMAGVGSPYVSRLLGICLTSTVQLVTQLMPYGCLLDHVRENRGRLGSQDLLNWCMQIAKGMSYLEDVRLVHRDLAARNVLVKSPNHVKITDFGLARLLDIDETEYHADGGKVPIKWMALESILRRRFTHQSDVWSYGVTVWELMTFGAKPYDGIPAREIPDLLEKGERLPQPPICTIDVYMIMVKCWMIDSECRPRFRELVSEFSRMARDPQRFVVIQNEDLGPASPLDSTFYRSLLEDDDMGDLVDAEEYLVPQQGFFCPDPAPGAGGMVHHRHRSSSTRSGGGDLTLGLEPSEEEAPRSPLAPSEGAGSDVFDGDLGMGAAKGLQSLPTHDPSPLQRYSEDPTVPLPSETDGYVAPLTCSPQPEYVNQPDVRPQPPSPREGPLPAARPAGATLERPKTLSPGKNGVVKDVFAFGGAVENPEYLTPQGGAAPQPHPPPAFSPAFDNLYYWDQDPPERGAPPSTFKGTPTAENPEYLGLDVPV
T2 sequence (P35968 20-1356): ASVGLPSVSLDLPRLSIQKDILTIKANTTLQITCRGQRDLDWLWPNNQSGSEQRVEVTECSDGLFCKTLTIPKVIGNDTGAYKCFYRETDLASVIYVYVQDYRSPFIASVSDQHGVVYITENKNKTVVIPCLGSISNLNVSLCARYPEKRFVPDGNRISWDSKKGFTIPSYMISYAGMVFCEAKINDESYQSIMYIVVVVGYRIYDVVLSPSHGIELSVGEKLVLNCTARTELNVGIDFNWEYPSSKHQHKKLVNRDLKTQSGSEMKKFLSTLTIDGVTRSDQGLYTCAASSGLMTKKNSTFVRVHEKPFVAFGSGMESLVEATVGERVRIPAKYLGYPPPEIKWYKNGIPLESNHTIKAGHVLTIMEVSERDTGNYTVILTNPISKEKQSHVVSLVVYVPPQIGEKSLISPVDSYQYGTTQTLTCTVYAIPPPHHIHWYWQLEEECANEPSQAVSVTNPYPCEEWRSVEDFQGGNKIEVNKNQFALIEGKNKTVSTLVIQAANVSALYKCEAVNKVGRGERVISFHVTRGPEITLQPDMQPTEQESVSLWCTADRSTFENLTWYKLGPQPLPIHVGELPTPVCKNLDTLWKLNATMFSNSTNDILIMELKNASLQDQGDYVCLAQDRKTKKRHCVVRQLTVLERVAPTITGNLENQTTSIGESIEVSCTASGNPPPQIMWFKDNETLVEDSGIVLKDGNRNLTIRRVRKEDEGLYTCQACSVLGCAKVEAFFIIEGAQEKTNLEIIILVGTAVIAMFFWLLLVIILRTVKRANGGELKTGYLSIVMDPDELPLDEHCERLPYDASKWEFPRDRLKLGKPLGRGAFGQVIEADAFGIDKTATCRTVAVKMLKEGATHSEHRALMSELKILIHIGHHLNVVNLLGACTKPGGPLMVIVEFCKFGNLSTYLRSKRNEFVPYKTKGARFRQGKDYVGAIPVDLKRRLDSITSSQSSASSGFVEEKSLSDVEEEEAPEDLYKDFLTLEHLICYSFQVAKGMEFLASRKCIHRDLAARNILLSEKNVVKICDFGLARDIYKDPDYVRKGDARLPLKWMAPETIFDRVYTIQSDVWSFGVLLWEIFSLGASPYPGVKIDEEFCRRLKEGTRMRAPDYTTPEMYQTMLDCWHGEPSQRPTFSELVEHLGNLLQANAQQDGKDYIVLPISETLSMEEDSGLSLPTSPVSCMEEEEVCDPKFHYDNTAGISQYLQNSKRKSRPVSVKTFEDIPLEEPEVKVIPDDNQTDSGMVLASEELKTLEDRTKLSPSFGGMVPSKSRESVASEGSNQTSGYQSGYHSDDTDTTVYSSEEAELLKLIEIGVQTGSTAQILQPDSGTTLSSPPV
Sequence of c‐Src (P12931 whole entry): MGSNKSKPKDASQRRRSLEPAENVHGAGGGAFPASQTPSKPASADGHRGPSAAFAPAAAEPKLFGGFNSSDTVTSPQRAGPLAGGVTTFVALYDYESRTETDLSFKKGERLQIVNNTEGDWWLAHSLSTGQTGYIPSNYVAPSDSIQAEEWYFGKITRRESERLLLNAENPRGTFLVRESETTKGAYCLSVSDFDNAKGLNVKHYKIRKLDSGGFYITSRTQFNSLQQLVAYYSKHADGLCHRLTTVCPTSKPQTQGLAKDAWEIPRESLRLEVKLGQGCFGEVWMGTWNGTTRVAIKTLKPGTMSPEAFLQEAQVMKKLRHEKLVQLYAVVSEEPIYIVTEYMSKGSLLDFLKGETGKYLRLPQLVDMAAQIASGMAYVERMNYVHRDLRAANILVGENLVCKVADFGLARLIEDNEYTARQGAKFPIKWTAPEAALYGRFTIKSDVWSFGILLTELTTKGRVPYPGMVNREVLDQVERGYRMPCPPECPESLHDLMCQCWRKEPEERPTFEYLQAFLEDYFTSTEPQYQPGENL
Sequence of EGFR (P00533 25-1210): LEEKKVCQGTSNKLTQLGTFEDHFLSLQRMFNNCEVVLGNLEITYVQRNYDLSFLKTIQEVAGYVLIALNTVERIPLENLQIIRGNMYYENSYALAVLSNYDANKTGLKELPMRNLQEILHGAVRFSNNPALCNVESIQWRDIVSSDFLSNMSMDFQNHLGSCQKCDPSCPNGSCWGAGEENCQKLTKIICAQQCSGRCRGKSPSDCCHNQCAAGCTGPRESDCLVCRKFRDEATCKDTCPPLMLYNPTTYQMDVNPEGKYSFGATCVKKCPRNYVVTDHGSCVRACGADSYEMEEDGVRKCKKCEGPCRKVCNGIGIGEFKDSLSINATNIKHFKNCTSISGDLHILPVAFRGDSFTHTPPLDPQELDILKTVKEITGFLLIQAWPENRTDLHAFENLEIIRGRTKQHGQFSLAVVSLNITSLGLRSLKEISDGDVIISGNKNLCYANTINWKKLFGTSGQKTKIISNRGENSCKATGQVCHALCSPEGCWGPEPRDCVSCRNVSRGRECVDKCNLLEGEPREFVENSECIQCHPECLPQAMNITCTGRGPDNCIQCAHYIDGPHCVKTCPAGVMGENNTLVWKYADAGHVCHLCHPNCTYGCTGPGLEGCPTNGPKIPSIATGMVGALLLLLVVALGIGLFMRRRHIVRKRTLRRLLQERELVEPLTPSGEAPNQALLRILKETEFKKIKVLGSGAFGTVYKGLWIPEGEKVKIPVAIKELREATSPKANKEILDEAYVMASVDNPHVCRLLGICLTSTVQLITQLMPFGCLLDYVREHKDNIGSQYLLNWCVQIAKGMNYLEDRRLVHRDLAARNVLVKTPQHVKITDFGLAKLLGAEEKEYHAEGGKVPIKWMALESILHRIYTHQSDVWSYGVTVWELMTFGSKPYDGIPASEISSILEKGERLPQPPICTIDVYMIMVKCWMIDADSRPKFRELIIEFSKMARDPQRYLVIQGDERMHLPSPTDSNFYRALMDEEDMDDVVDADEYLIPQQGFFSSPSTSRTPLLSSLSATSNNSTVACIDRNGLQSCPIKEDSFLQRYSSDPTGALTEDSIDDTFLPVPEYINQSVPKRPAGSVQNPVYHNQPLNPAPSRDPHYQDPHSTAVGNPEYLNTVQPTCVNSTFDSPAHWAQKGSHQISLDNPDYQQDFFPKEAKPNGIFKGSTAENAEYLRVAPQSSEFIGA

Structure (SMILES): CNC(=O)c1cc(Oc2ccc(NC(=O)Nc3ccc(Cl)c(C(F)(F)F)c3)cc2)ccn1 [Sorafenib]
IC50 (HUVEC [1]): 0.195 µM

IC50 (EGFR): > 2 µM
effect on EGFR kinase activity (EGFR; at 2000 nmol/L): little effect
IC50 (c‐Met): > 2 µM
effect on c‐Met kinase activity (c‐Met; at 2000 nmol/L): little effect
IC50 (panel of tumor cells; Homo sapiens, 72 h, read-out: IC50 FBS‐stimulated tumor cell proliferation): 3 to 12.5 µM
tumor cell IC50 relative to IC50 for VEGF‐stimulated HUVEC proliferation (panel of tumor cells; greater than HUVEC value): more than 10 000 fold
IC50 (VEGFR1): 0.0269 ± 0.0077 µM
IC50 (c‐Src): > 2 µM
effect on c‐Src kinase activity (c‐Src; at 2000 nmol/L): little effect
effect on bodyweight in mice (SW620 tumor xenografts; SW620 xenograft, all groups, during the course of the experiment): little effect on bodyweight
IC50 (HER2 [4]): > 2 µM
effect on HER2 kinase activity (HER2 [4]; at 2000 nmol/L): little effect
potency relative to sunitinib for inhibition of VEGF2/3 (VEGFR2 [8]): 20 fold
IC50 (VEGFR2 [8]; IC50 VEGFR2 kinase, ELISA, recombinant tyrosine kinase, mean ± SD (n = 3)): < 0.001 µM
VEGF‐stimulated ERK1/2 phosphorylation (VEGFR2 [10]): inhibited
effect on VEGF‐stimulated VEGFR2 phosphorylation (VEGFR2 [10]; 0.1 nmol/L): clear inhibitory effect
IC50, VEGF‐stimulated intracellular phosphorylation of VEGFR2 (VEGFR2 [10]; […] treatment, VEGF 20 ng/mL 10 min): subnanomolar
IC50 (c‐Kit [11]): 0.0148 ± 0.0025 µM
PDGF‐BB‐stimulated phosphorylation of PDGFRβ, AKT and ERK (PDGFRβ): inhibited
SCF‐1‐stimulated phosphorylation of c‐Kit, AKT and ERK (c‐Kit [12]): inhibited
IC50 (VEGFR3): 0.0007 ± 0.0001 µM
Structure (SMILES): COc1cc2c(Oc3ccc4[nH]c(C)cc4c3F)ccnc2cc1OCC1(N)CC1.Cl.Cl [Anlotinib, 1‐[[[4‐(4‐fluoro‐2‐methyl‐1H‐indol‐5‐yloxy)‐6‐methoxyquinolin‐7‐Yl]oxy]methyl]cyclopropanamine dihydrochloride]
budding of the aortic ring (rat aortic rings): near complete inhibition
constitutive HER2 signaling (HER2 [2]): nor the constitutive HER2 signaling in BT‐474 cells was affected
circulation time in clinical trials [3]: long circulation time
toxicity in clinical trials [3]: manageable toxicity
%TGI (SW620 tumor xenografts; SW620 (colon), 3 mg/kg p.o. daily, 18 d, 3 mg/kg): 83%
IC50 (HUVEC [5]): 0.0001 µM
IC50 (HUVEC [6]): 2 µM
HUVEC tube formation (HUVEC [7]): few enclosed tubes were detected
inhibition rate of CD31‐positive microvessels (microvessel density) ([9]; 0.75 mg/kg oral daily): 48.9%
inhibition rate of CD31‐positive microvessels (microvessel density) ([9]; 3 mg/kg oral daily): 91.2%
inhibition rate of CD31‐positive microvessels (microvessel density) ([9]; […] oral daily): 76.3%
IC50 (HUVEC [1]): 0.0002 µM

Structure (SMILES): CCN(CC)CCNC(=O)c1c(C)[nH]c(/C=C2\C(=O)Nc3ccc(F)cc32)c1C [Sunitinib, reference compound]
inhibition rate of CD31‐positive microvessels (microvessel density) ([9]; 50 mg/kg oral daily): 63.6%
IC50 (HUVEC [1]): 0.0185 µM
